Data from the RNAGym collection of RNA variant scans (doi:10.1002/anie.201605470).

B1: Osa-1-4 twister ribozyme (parent)
chain: CCGCCUAACACUGCCAAUGCCGGUCCCAAGCCCGGAUAAAAGUGGAGGGGGCGG

Variants of: B1
Assay: self-cleavage, relative activity (ratio to wild type); higher = more cleavage; co-transcriptional
Method in brief: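 A DNA template for a 54-nucleotide Oryza sativa twister ribozyme was synthesised with 97 % wild-type base and 1 % of each other base at the 48 positions downstream of the cleavage site. It was transcribed in vitro for 2 h at 37 °C, allowing co-transcriptional self-cleavage, then reverse-transcribed with a template-switching oligonucleotide, PCR-amplified and deep-sequenced. Cleavage status was scored from reads with or without upstream sequence. Relative activity is fraction cleaved normalised to wild type.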

Compared with A10U U37A, A10U U37C is higher in self-cleavage: 0.04 for the first, 0.05 for the second.

Compared with A10U U37G, A10U U43A is higher in self-cleavage: 0.04 for the first, 0.79 for the second.

First: A10U U43C
Second: A10U U43G
The self-cleavage of the first is lower: 0.03 for the first, 0.59 for the second.

Going from C11A to C11A C9A, the self-cleavage falls from 0.84 to 0.33.

Compared with C11A C9G, C11A C9U is higher in self-cleavage: 0.19 for the first, 0.4 for the second.

Compared with C11A C14A, C11A C14G is higher in self-cleavage: 0.07 for the first, 0.1 for the second.

Going from C11A C14U to C11A C15A, the self-cleavage falls from 0.15 to 0.12.

Going from C11A C15G to C11A C15U, the self-cleavage falls from 0.1 to 0.07.

Going from C11A C20A to C11A C20G, the self-cleavage falls from 0.62 to 0.06.

Compared with C11A C20U, C11A C21A is lower in self-cleavage: 0.66 for the first, 0.14 for the second.

Compared with C11A C21G, C11A C21U is higher in self-cleavage: 0.07 for the first, 0.71 for the second.

Going from C11A C25A to C11A C25G, the self-cleavage falls from 0.11 to 0.05.

First: C11A C25U
Second: C11A C26A
The self-cleavage of the first is higher: 0.18 for the first, 0.06 for the second.

Compared with C11A C26G, C11A C26U is higher in self-cleavage: 0.06 for the first, 0.21 for the second.

Compared with C11A C27A, C11A C27G is lower in self-cleavage: 0.12 for the first, 0.04 for the second.

First: C11A C27U
Second: C11A C31A
The self-cleavage of the first is higher: 0.08 for the first, 0.05 for the second.

Compared with C11A C31G, C11A C31U is higher in self-cleavage: 0.06 for the first, 0.09 for the second.

Going from C11A C32A to C11A C32G, the self-cleavage rises from 0.06 to 0.07.

C11A C32U and C11A C33A are the same in self-cleavage: 0.06 for the first, 0.06 for the second.

Compared with C11A C33G, C11A C33U is higher in self-cleavage: 0.04 for the first, 0.2 for the second.

Compared with C11A C52A, C11A C52G is higher in self-cleavage: 0.63 for the first, 0.74 for the second.

Compared with C11A C52U, C11A G13A is lower in self-cleavage: 0.9 for the first, 0.03 for the second.

First: C11A G13C
Second: C11A G13U
The self-cleavage of the first is lower: 0.03 for the first, 0.04 for the second.

First: C11A G19A
Second: C11A G19C
The self-cleavage of the first is higher: 0.11 for the first, 0.04 for the second.

Going from C11A G19U to C11A G22A, the self-cleavage rises from 0.06 to 0.24.

Going from C11A G22C to C11A G22U, the self-cleavage rises from 0.04 to 0.07.

First: C11A G23A
Second: C11A G23C
The self-cleavage of the first is higher: 0.07 for the first, 0.03 for the second.

C11A G23U and C11A G30A are the same in self-cleavage: 0.03 for the first, 0.03 for the second.

C11A G30C and C11A G30U are the same in self-cleavage: 0.03 for the first, 0.03 for the second.

Compared with C11A G34A, C11A G34C is lower in self-cleavage: 0.16 for the first, 0.07 for the second.

Compared with C11A G34U, C11A G35A is higher in self-cleavage: 0.11 for the first, 0.4 for the second.

First: C11A G35C
Second: C11A G35U
The self-cleavage of the first is lower: 0.09 for the first, 0.37 for the second.

Compared with C11A G42A, C11A G42C is higher in self-cleavage: 0.76 for the first, 0.83 for the second.

First: C11A G42U
Second: C11A G44A
The self-cleavage of the first is higher: 0.73 for the first, 0.19 for the second.

First: C11A G44C
Second: C11A G44U
The self-cleavage of the first is higher: 0.45 for the first, 0.08 for the second.

Going from C11A G45A to C11A G45C, the self-cleavage falls from 0.06 to 0.04.

Going from C11A G45U to C11A G47A, the self-cleavage rises from 0.06 to 0.07.

First: C11A G47C
Second: C11A G47U
The self-cleavage of the first is lower: 0.05 for the first, 0.06 for the second.

C11A G48A and C11A G48C are the same in self-cleavage: 0.05 for the first, 0.05 for the second.

Compared with C11A G48U, C11A G49A is higher in self-cleavage: 0.05 for the first, 0.06 for the second.

First: C11A G49C
Second: C11A G49U
The self-cleavage of the first is lower: 0.06 for the first, 0.07 for the second.

Compared with C11A G50A, C11A G50C is higher in self-cleavage: 0.3 for the first, 0.57 for the second.

First: C11A G50U
Second: C11A G51A
The self-cleavage of the first is higher: 0.77 for the first, 0.17 for the second.

Going from C11A G51C to C11A G51U, the self-cleavage rises from 0.04 to 0.06.

Compared with C11A G53A, C11A G53C is lower in self-cleavage: 0.49 for the first, 0.04 for the second.

Going from C11A G53U to C11A G54A, the self-cleavage rises from 0.09 to 0.62.

First: C11A G54C
Second: C11A G54U
The self-cleavage of the first is lower: 0.66 for the first, 0.71 for the second.

First: C11A U12A
Second: C11A U12C
The self-cleavage of the first is lower: 0.09 for the first, 0.14 for the second.

First: C11A U12G
Second: C11A U18A
The self-cleavage of the first is lower: 0.09 for the first, 0.67 for the second.

Compared with C11A U18C, C11A U18G is higher in self-cleavage: 0.43 for the first, 0.64 for the second.

Going from C11A U24A to C11A U24C, the self-cleavage rises from 0.05 to 0.06.

Compared with C11A U24G, C11A U37A is higher in self-cleavage: 0.07 for the first, 0.48 for the second.

Compared with C11A U37C, C11A U37G is lower in self-cleavage: 0.88 for the first, 0.81 for the second.

First: C11A U43A
Second: C11A U43C
The self-cleavage of the first is higher: 0.76 for the first, 0.1 for the second.

Going from C11A U43G to C11G, the self-cleavage rises from 0.56 to 0.7.

First: C11G C9A
Second: C11G C9G
The self-cleavage of the first is lower: 0.09 for the first, 0.19 for the second.

First: C11G C9U
Second: C11G C14A
The self-cleavage of the first is higher: 0.07 for the first, 0.05 for the second.

Compared with C11G C14G, C11G C14U is higher in self-cleavage: 0.06 for the first, 0.13 for the second.

Going from C11G C15A to C11G C15G, the self-cleavage rises from 0.09 to 0.1.

First: C11G C15U
Second: C11G C20A
The self-cleavage of the first is lower: 0.08 for the first, 0.4 for the second.

Compared with C11G C20G, C11G C20U is higher in self-cleavage: 0.04 for the first, 0.5 for the second.

Compared with C11G C21A, C11G C21G is lower in self-cleavage: 0.06 for the first, 0.04 for the second.

Going from C11G C21U to C11G C25A, the self-cleavage falls from 0.39 to 0.04.

Compared with C11G C25G, C11G C25U is higher in self-cleavage: 0.04 for the first, 0.18 for the second.

First: C11G C26A
Second: C11G C26G
The self-cleavage of the first is lower: 0.03 for the first, 0.1 for the second.

Compared with C11G C26U, C11G C27A is lower in self-cleavage: 0.19 for the first, 0.07 for the second.

First: C11G C27G
Second: C11G C27U
The self-cleavage of the first is lower: 0.03 for the first, 0.06 for the second.

Compared with C11G C31A, C11G C31G is higher in self-cleavage: 0.03 for the first, 0.04 for the second.

Compared with C11G C31U, C11G C32A is lower in self-cleavage: 0.08 for the first, 0.04 for the second.

Going from C11G C32G to C11G C32U, the self-cleavage falls from 0.06 to 0.04.

Going from C11G C33A to C11G C33G, the self-cleavage rises from 0.04 to 0.07.

First: C11G C33U
Second: C11G C52A
The self-cleavage of the first is lower: 0.06 for the first, 0.24 for the second.

Compared with C11G C52G, C11G C52U is higher in self-cleavage: 0.22 for the first, 0.73 for the second.

Compared with C11G G13A, C11G G13C is lower in self-cleavage: 0.06 for the first, 0.02 for the second.

Compared with C11G G13U, C11G G19A is higher in self-cleavage: 0.03 for the first, 0.08 for the second.

First: C11G G19C
Second: C11G G19U
The self-cleavage of the first is lower: 0.03 for the first, 0.05 for the second.

Going from C11G G22A to C11G G22C, the self-cleavage falls from 0.07 to 0.04.

Compared with C11G G22U, C11G G23A is higher in self-cleavage: 0.03 for the first, 0.05 for the second.

Going from C11G G23C to C11G G23U, the self-cleavage rises from 0.02 to 0.04.

Compared with C11G G30A, C11G G30C is higher in self-cleavage: 0.03 for the first, 0.04 for the second.

Compared with C11G G30U, C11G G34A is higher in self-cleavage: 0.02 for the first, 0.07 for the second.

First: C11G G34C
Second: C11G G34U
The self-cleavage of the first is higher: 0.05 for the first, 0.04 for the second.

Going from C11G G35A to C11G G35C, the self-cleavage falls from 0.08 to 0.05.

C11G G35U gave a self-cleavage of 0.06.
